Screening data from PubChem.
NF-kB expr up: activators of NF-kB expression in neurons, primary screen, cell-based, HTS; human neuronal cells, NF-kB reporter expression; active compounds read high; AID 1239, 2008; 1.6% of 190,000 active; fold change at 12.5 µM; in the data active = fold change above about 3.3
FLuc inhib CS: firefly luciferase enzyme inhibitors, primary screen, artefact control for luciferase-based inhibitor screens, biochemical, luminescence, ATPLite | AID 1006, 2008 | 10 min | inhibition, % at 10 µM | 1.5% of 200,000 active | Luciferin 4-monooxygenase (Photinus pyralis), P08659;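 active = inhibition above about 50% when tested at 10 µM, limit read from the data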
Target sequence (P08659 whole entry, looked up): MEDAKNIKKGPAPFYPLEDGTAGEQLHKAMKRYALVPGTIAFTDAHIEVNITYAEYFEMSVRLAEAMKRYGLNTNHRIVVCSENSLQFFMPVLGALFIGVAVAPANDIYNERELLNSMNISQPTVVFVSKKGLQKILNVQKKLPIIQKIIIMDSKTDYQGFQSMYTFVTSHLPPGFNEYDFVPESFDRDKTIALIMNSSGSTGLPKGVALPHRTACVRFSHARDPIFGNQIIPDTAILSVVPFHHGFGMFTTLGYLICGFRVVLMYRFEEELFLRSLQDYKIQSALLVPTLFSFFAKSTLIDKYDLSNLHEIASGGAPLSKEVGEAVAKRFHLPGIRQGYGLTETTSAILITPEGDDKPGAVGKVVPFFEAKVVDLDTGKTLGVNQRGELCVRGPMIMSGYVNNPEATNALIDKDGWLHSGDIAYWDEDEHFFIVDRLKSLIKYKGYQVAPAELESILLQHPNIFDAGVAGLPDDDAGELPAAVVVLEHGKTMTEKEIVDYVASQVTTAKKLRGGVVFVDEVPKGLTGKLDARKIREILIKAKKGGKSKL
STAT1 act: STAT1 signaling activators, primary screen, cell-based, HTS, luciferase reporter; activation (% of control), % at 5.5 µM; NIH 3T3 STAT1-luciferase reporter, IFN-gamma, luminescence; 100% = IFN-gamma alone, no compound; AID 932, 2007; 2.6% of 200,000 active;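 active = activation above the screen-wide mean activation plus 3 SD, cut at about 130% in these data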;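 also: raw ratio to IFN-gamma control signal so 100% means no change and 0% no light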
FLuc stim CS: FLuc activators, initial screening, artefact control for FLuc-dependent activation tests, biochemical, ATPlite luminescence. ATPlite luciferase biochemical, 10 min; 0 = ATP-free wells, 1 = DMSO control. activation factor at 10 µM. 200,000 tested, under 10 active. AID 1027, 2008;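 active = luciferase activation factor, scaled between plate controls, of at least 2 with compound at 10 µM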
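System: cell-free luciferase reagent; medium: PBS as buffer for the ATP substrate; doses: test compounds dosed from 2 mM stocks in 100% DMSO; incubation: 10 min, room temperature; measured by: luminescence from luciferase reaction; read-out: luciferase activation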
APP 5UTR inh: inhibitors of APP translation via 5'UTR reporter, primary screen, APP 5'UTR luciferase, SH-SY5Y cells; SH-SY5Y APP 5'UTR-luciferase reporter, luminescence; inhibition, % at 2 µM; 0.82% of 190,000 active; AID 1285, 2008;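 active = inhibition above a set limit, derived from the sample mean plus 3 SD, cut at about 45% in these data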
APP 5'UTR act: activators of APP 5'UTR luciferase reporter, primary screen, SH-SY5Y cells | SH-SY5Y APP 5'UTR luciferase reporter, luminescence; zero percent = DMSO vehicle wells | activation, % at 2 µM | 1% of 190,000 active | AID 1276, 2008;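 active = activation above a set limit, based on mean plus 3 SD of controls, cut at about 140% in these data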
* hit, by the source's call; / = not tested or not shown. Most compounds without a hit are left out; they make up all but 4.8% or so of the library.

SMILES	NF-kB expr up	FLuc inhib CS	STAT1 act	FLuc stim CS	APP 5UTR inh	APP 5'UTR act
N/C(=N\OC(=O)Cc1ccccc1)c1ccc(Br)cc1	1.8	1	106	1	2	-2
CCNC(=S)N/N=C/c1sc(N2CCCCC2)nc1-c1cccs1	1.1	62*	119	0.4	-16	16
COC(=O)CNc1c(-c2ccccn2)nc2ccc(Br)cn12	1	77*	150*	0.2	-96	96
CC(C)(C)c1ccc(OCc2ccc(C(=O)N/N=C/c3ccc([N+](=O)[O-])cc3)o2)cc1	1.3	-1	131*	1	-21	21
Fc1ccc2c(c1)[C@H]1OCC[C@H]1[C@@H](c1ccco1)N2	1.5	-5	103	1.1	1	-1
CC(C)(C)C(=O)/C(=C/c1ccncc1)n1cncn1	0.15	-5	86	1	58*	-58
Cc1ccc(CN2CCN(CC(C)C)C(CCO)C2)s1 (stereo not given)	2.6	2	135*	1	-76	76
O=c1[nH]c(=S)[nH]c2sccc12	1.4	-7	98	1.1	-11	11
O=C(NNC(=O)c1cccs1)Nc1cccc(Cl)c1	1.1	3	92	1	10	-10
COc1cccc(NC(=O)C(=O)N2CCOCC2)c1	2.6	15	136*	0.8	-39	/
CCCCc1ccc(NC(=O)CN2NS(=O)(=O)c3ccccc3C2=O)cc1	1.1	-8	98	1.1	7	-7
CCc1ccc(OCC(=O)Nc2ccc(-c3nc4ccccc4o3)c(O)c2)cc1	1.6	-3	105	1	-7	7
CCOC(=O)c1sc(=NC(=O)CCSc2ccccc2)n(C)c1C	0.99	2	136*	1	-29	29
O=C(O)c1ccc(Oc2cccc([N+](=O)[O-])c2)cc1C(=O)O	4.3*	-3	99	1	-2	2
COc1ccc(C/C(C)=N/NC(=O)C2COc3ccccc3O2)cc1 (stereo not given)	0.88	-4	106	1	27	-27
Cc1ccc2nc(Cc3ccc(N)cc3)oc2c1	2.2	4	122	1	-37	37
O=C(NC12CC3CC(CC(C3)C1)C2)c1ccc(-c2ccccc2Cl)o1	1.2	28	171*	0.7	-182	182*
Cc1ccsc1/C=N/Nc1nc(=O)[nH]nc1C	2.1	52*	71	0.5	-57	57
COc1cccc(NC(=O)c2cnsn2)c1	1.4	0	112	1	1	-1
O=C1OCC2=C1C(c1ccc(F)cc1)c1cc3c(cc1N2)OCO3 (stereo not given)	2.9	-4	100	1	95*	-95
Cc1c(NC(=O)C(C)Sc2nc3ccccc3c(=O)n2CCO)c(=O)n(-c2ccccc2)n1C (stereo not given)	1	-4	106	1	-8	8
C=CCn1c(C)cc(C2=NNC(=NC(C)(C)C)SC2)c1C	0.37	90*	108	0.1	-128	128
Cc1cc(-c2ccccc2)n(-c2cc(N/N=C/c3ccccc3O)ncn2)n1	0.98	-4	94	1	96*	-96
COc1cc(/C=N/N2CCOCC2)ccc1OCc1ccc(Cl)cc1	2.7	5	140*	1	-144	144*
COc1ccccc1C(N)=S	1.1	3	100	1	-1	1
SMILES	NF-kB expr up	FLuc inhib CS	STAT1 act	FLuc stim CS	APP 5UTR inh	APP 5'UTR act
O=C(NCCC1=CCCCC1)c1ccc(CN2CCOCC2)cc1	2.6	-8	134*	1.1	-102	102
CC(C)(C)C1=CC(=O)C(=O)C(C(C)(C)C)=C1	1.2	14	95	0.9	47*	-47
N/C(=N\OC(=O)c1ccco1)c1cccc(Br)c1	3	56*	127	0.4	-137	137*
O=C(CCc1nnc(-c2ccccc2)o1)NC1CCCCC1	1.9	-4	130*	1	-23	23
COc1cc(/C=N/Nc2nc(N3CCCC3)nc(N3CCCC3)n2)ccc1O	0.56	-2	100	1	0	-1
COc1cc(NC(=O)c2cc3nc(C)cc(C)n3n2)c(OC)cc1Cl	1.5	10	132*	0.9	-60	60
CCCCc1ccc(-c2nc(N)n[nH]2)cc1	2.3	68*	124	0.3	-67	67
O=C(Nc1cccc(-c2nc3ccccc3c(=O)o2)c1)c1ccccc1	1	-3	94	1	-17	17
COc1ccc(C(=O)NCC(=O)OCC(=O)NCCC2=CCCCC2)cc1	1.1	-3	102	1	-17	17
Cc1c(C(=O)Nc2nnc(C(F)(F)F)s2)oc2ccccc12	1.6	18	/	0.8	/	/
CC1CCN(CCCCOc2ccc(C(=O)c3ccccc3)cc2)CC1	0.91	-5	97	1.1	-10	10
Cc1ccc(S/C=C\C(=O)c2ccccc2)cc1	10*	91*	96	0.1	-144	144*
CCN(CC)c1ccc(NC(=S)NC(=O)c2ccco2)cc1	1.6	8	142*	0.9	-97	97
CCCCCC(C)NC(=S)NC(=O)c1cc(S(=O)(=O)N2CCOCC2)ccc1C (stereo not given)	0.71	-5	92	1.1	0	0
CC1(C)O[C@@H]2C[C@H]3[C@@H]4C[C@H](F)C5=CC(=O)CC[C@]5(C)[C@H]4[C@@H](O)C[C@]3(C)[C@]2(C(=O)CO)O1	0.43	0	135*	1	-79	79
COc1cc2c3nnc(-c4ccc(F)cc4)c-3cn(Cc3ccccc3F)c2cc1OC	1.2	-5	111	1	53*	-53
O=C(O)c1cccc(-c2nnn(Cc3ccccc3Cl)n2)c1	4.2*	14	67	0.9	-22	21
N/C(=N\OC(=O)c1ccc([N+](=O)[O-])cc1)c1cccnc1	1.7	94*	121	0.1	-25	25
O=C(NNC(=O)c1ccccc1Br)c1ccc(Cl)cc1	1.6	10	108	0.9	-1	1
CCc1cccc(CC)c1NC(=O)/C(C#N)=C/c1ccccc1C(F)(F)F	3.4*	-5	92	1	-9	9
O=C1N=C(N2CCOCC2)S/C1=C1\C(=O)N(Cc2ccccc2)c2ccccc21	1.4	21	102	0.8	-287	380*
CCc1cccc(NC(=O)CCCSc2nc3ccccc3[nH]2)c1	0.87	-7	93	1.1	11	-11
